Active and inactive are the calls of the source. The rule behind the calls is not given here.
Tests used:
A549 = assay: Antiproliferative activity against human A549 cells after 72 hrs by MTT assay; format: functional, cell-based; settings: A549, 72 h
Procedure, shortened: (§1)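 Cell growth inhibition was read by MTT assay, and IC50 values were reported.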

SAOS-2 [1] = assay: Induction of reactive oxygen species generation in human Saos2 cells at 10 uM after 1 hr by DCFH-DA dye-based fluorescence microscopic analysis relative to control; format: functional
Procedure, shortened: (§2)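 ROS was imaged by fluorescence microscopy in HCT-116 and Saos-2 cells after 1 h treatment at 10 μM. DMSO-treated cells served as the control.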

WI-38 = assay: Cytotoxicity against human W138 cells after 72 hrs by MTT assay; format: cell-based; settings: WI-38, 72 h; procedure, shortened: as §1
SK-HEP1 = assay: Antiproliferative activity against human SKHEP1 cells after 72 hrs by MTT assay; format: functional, cell-based; settings: SK-HEP1, 72 h; procedure, shortened: as §1
HCT-116 [2] = assay: Antiproliferative activity against human HCT116 cells after 72 hrs by MTT assay; format: functional, cell-based; settings: HCT-116, 72 h; procedure, shortened: as §1
HCT-116 [3] = assay: Induction of reactive oxygen species generation in human HCT116 cells at 10 uM after 1 hr by DCFH-DA dye-based fluorescence microscopic analysis; format: functional, cell-based; procedure, shortened: as §2
MDA-MB-231 = assay: Antiproliferative activity against human MDA-MB-231 cells after 72 hrs by MTT assay; format: functional, cell-based; settings: MDA-MB-231, 72 h; procedure, shortened: as §1
U2OS = assay: Antiproliferative activity against human U2OS cells after 72 hrs by MTT assay; format: functional, cell-based; procedure, shortened: as §1
SAOS-2 [4] = assay: Antiproliferative activity against human Saos2 cells after 72 hrs by MTT assay; format: functional, cell-based; settings: SAOS-2, 72 h; procedure, shortened: as §1
SAOS-2 [5] = assay: Cell cycle arrest in human Saos2 cells assessed as accumulation at S phase at 1 to 5 uM after 24 hrs by propidium iodide staining based flow cytometric method; format: functional
SAOS-2 [6] = assay: Cell cycle arrest in human Saos2 cells assessed as accumulation at G2/M phase at 1 to 5 uM after 24 hrs by propidium iodide staining based flow cytometric method; format: functional
SAOS-2 [7] = assay: Induction of apoptosis in human Saos2 cells after 24 hrs by annexin V-FITC/propidium iodide staining-based flow cytometric method; format: functional, cell-based
Procedure, shortened: (§3)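 Apoptosis was scored by fluorescence-activated cell sorting after 24 h treatment of HCT-116 and Saos-2 cells, with DMSO controls. Cell morphology was also examined. The percentage of apoptotic cells was reported at 1 and 5 μM.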

HCT-116 [8] = assay: Cell cycle arrest in human HCT116 cells accumulation at G0/G1 phase at 1 to 5 uM after 24 hrs by propidium iodide staining based flow cytometric method
SAOS-2 [9] = assay: Induction of apoptosis in human Saos2 cells at 5 uM after 24 hrs by annexin V-FITC/propidium iodide staining-based flow cytometric method; format: functional; procedure, shortened: as §3
HCT-116 [10] = assay: Induction of apoptosis in human HCT116 cells after 24 hrs by annexin V-FITC/propidium iodide staining-based flow cytometric method; format: functional, cell-based; procedure, shortened: as §3
HCT-116 [11] = assay: Cell cycle arrest in human HCT116 cells assessed as accumulation at G0/G1 phase at 1 to 5 uM after 24 hrs by propidium iodide staining based flow cytometric method; format: functional
HCT-116 [12] = assay: Cell cycle arrest in human HCT116 cells assessed as accumulation at S phase 1 to 5 uM after 24 hrs by propidium iodide staining based flow cytometric method; format: functional
SAOS-2 [13] = assay: Induction of apoptosis in human Saos2 cells at 1 uM after 24 hrs by annexin V-FITC/propidium iodide staining-based flow cytometric method; format: functional; procedure, shortened: as §3
HCT-116 [14] = assay: Cell cycle arrest in human HCT116 cells assessed as accumulation at G0/G1 phase after 24 hrs by propidium iodide staining based flow cytometric method; format: functional
SAOS-2 [15] = assay: Induction of reactive oxygen species generation in human Saos2 cells at 1 to 10 uM DCFH-DA dye-based fluorescence microscopic analysis; format: functional, cell-based; settings: TDE = time-dependent effect
Procedure, shortened: (§4)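 Cellular ROS was imaged by fluorescence microscopy in HCT-116 and Saos-2 cells. Cells were treated at 1, 5 and 10 μM for 1 h and 3 h, with a DMSO control.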

HCT-116 [16] = assay: Induction of reactive oxygen species generation in human HCT116 cells at 1 to 5 uM after 1 to 3 hrs by DCFH-DA dye-based fluorescence microscopic analysis; format: functional, cell-based; procedure, shortened: as §4
HCT-116 [17] = assay: Induction of apoptosis in human HCT116 cells at 5 uM after 24 hrs by annexin V-FITC/propidium iodide staining-based flow cytometric method; format: functional; procedure, shortened: as §3
SAOS-2 [18] = assay: Induction of reactive oxygen species generation in human Saos2 cells at 1 to 5 uM after 1 to 3 hrs by DCFH-DA dye-based fluorescence microscopic analysis; format: functional, cell-based; procedure, shortened: as §4
HCT-116 [19] = assay: Induction of apoptosis in human HCT116 cells at 1 uM after 24 hrs by annexin V-FITC/propidium iodide staining-based flow cytometric method; format: functional; procedure, shortened: as §3
HCT-116 [20] = assay: Induction of reactive oxygen species generation in human HCT116 cells at 1 to 10 uM by DCFH-DA dye-based fluorescence microscopic analysis; format: functional, cell-based; settings: TDE = time-dependent effect; procedure, shortened: as §4

| IC50 (A549) | IC50 (SK-HEP1) | IC50 (HCT-116 [2]) | IC50 (MDA-MB-231) | IC50 (U2OS) | Compound | IC50 (WI-38) | Activity (HCT-116 [3]) | IC50 (SAOS-2 [4]) | also measured |
| --- | --- | --- | --- | --- | --- | --- | --- | --- | --- |
| 2.97 µM | 1.9 µM | 2.36 µM | 2.97 µM | 1.67 µM | O=C(/C=C/c1cccnc1)N1CCC=C(Cl)C1=O | 47 µM | Active | 0.53 µM | fold change (FC) (SAOS-2 [1]): 2 |
| 6.84 µM | 13.3 µM | 7.34 µM | 10.6 µM | 9.49 µM | COc1cc(/C=C/C(=O)N2CCC=CC2=O)cc(OC)c1OC [PIPLARTINE] | > 100 µM | Active | 7.31 µM | Activity (SAOS-2 [5]): inactive; Activity (SAOS-2 [6]): inactive; Activity (SAOS-2 [7]): Dose-dependent effect; Activity (HCT-116 [8]): Active; Activity (SAOS-2 [9]): 33%; Activity (HCT-116 [10]): Dose-dependent effect; Activity (HCT-116 [11]): Active; Activity (HCT-116 [12]): Active; Activity (SAOS-2 [13]): 26% |
| 11 µM | 2.78 µM | 4.37 µM | 4.97 µM | 2.26 µM | O=C(/C=C/c1ccoc1)N1CCC=C(Cl)C1=O | > 100 µM |  | 1.15 µM |  |
| 10.6 µM | 3.52 µM | 10.2 µM | 8.68 µM | 6.63 µM | O=C1C(Cl)=CCCN1C(=O)c1cnc2ccccc2c1 | > 100 µM |  | 2.96 µM |  |
| 8.64 µM | 4.83 µM | 3.84 µM | 4.83 µM | 5.67 µM | O=C1C(Cl)=CCCN1C(=O)c1cccnc1 | 31 µM |  | 2.55 µM |  |
| 8.6 µM | 3.96 µM | 4.2 µM | 5.04 µM | 7.29 µM | O=C(/C=C/C(=O)N1CCC=C(Cl)C1=O)N1CCC=C(Cl)C1=O | 89.5 µM |  | 0.82 µM |  |
| 4.12 µM | 0.71 µM | 1.67 µM | 1.67 µM | 1.17 µM | O=C(/C=C/c1ccccc1)N1CCC=C(Cl)C1=O | 84.6 µM | Active | 0.011 µM | fold change (FC) (SAOS-2 [1]): 2; Activity (SAOS-2 [5]): inactive; Activity (HCT-116 [14]): Dose-dependent effect; Activity (SAOS-2 [15]): Tde; Activity (SAOS-2 [6]): inactive; Activity (SAOS-2 [7]): Dose-dependent effect; Activity (HCT-116 [16]): Active; Activity (HCT-116 [17]): 17%; Activity (SAOS-2 [9]): 21.5%; Activity (HCT-116 [10]): Dose-dependent effect; Activity (SAOS-2 [18]): Active; Activity (HCT-116 [12]): Active; Activity (SAOS-2 [13]): 12.7%; Activity (HCT-116 [19]): 16%; Activity (HCT-116 [20]): Tde |
| 85.1 µM | 72.9 µM | 64.5 µM | 65.1 µM | 68.3 µM | O=C1C(Cl)=CCCN1C(=O)C1CC1c1ccccc1 (stereo unspecified) | > 100 µM |  | 23.5 µM |  |
| 8.3 µM | 1.27 µM | 4.49 µM | 5.52 µM | 1.47 µM | O=C(/C=C/c1ccco1)N1CCC=C(Cl)C1=O | > 100 µM |  | 0.28 µM |  |
| 7.93 µM | 1.19 µM | 0.92 µM | 1.73 µM | 1.12 µM | O=C(C#Cc1ccccc1)N1CCC=C(Cl)C1=O | > 100 µM | inactive | 0.42 µM | fold change (FC) (SAOS-2 [1]): 2 |
| > 100 µM | 75.2 µM | > 100 µM | > 100 µM | 97.5 µM | O=C1C(Br)=CCCN1C(=O)c1cnc2ccccc2c1 | > 100 µM |  | 26.7 µM |  |
| 18.6 µM | 13.6 µM | 5.89 µM | 19.2 µM | 8.6 µM | O=C1C(Cl)=CCCN1C(=O)c1ccco1 | > 100 µM |  | 3.86 µM |  |
| > 100 µM | > 100 µM | > 100 µM | > 100 µM | > 100 µM | O=C1C(Cl)=CCCN1C(=O)c1ccncc1 | > 100 µM |  | 89.9 µM |  |
